Legend:
[1] = Inhibition of HCV NS3 protease by FRET assay; parameters: species or system Hepacivirus hominis
Method in brief: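 Buffer was 50 mM HEPES pH 7.5, 10 mM DTT, 40% glycerol, 0.1% n-octyl-β-D-glucoside and 3.3% DMSO. Reaction was started with FRET substrate Ac-DED(Edans)EEAbu[COO]ASK(Dabcyl)-NH2. Ki was obtained by non-linear regression.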

[2] = test system: Hepatitis C virus; experiment: Antiviral activity against HCV 1B […] by firefly luciferase reporter gene assay; assay type: functional, organism-based, Hepacivirus hominis; conditions: genotype 1b, Huh-7
[3] = biological target: NS3 protease (Hepatitis C virus subtype 1b, UniProt Q0ZMF1, A156T); experiment: Inhibition of HCV NS3 protease A156T mutant by FRET assay; parameters: species or system Hepacivirus hominis
Method in brief: (§1)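 Buffer was 50 mM HEPES pH 7.5, 10 mM DTT, 40% glycerol, 0.1% n-octyl-β-D-glucoside and 3.3% DMSO. Reaction started with the FRET substrate Ac-DED(Edans)EEAbu[COO]ASK(Dabcyl)-NH2. Ki derived by non-linear regression.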

[4] = biological target: NS3 protease (Hepacivirus C, UniProt C1KIQ2, D168V); experiment: Inhibition of HCV NS3 protease D168V mutant by FRET assay; parameters: species or system Hepacivirus hominis; method in brief: as §1

Compound | Ki [1] [nM] | EC50 [2] [nM] | Ki [3] [nM] | Ki [4] [nM]
CC(C)(C)NC(=O)N[C@H](C(=O)N1C[C@H]2[C@@H]([C@H]1C(=O)NC(CC1CCC1)C(=O)C(N)=O)C2(C)C)C(C)(C)C (some centres not stated) [BOCEPREVIR] | 14 | – | – | –
C=CCCCS(=O)(=O)NC(=O)[C@H](CCC)NC(=O)[C@@H]1C[C@@H](Oc2cc(-c3ccccc3)nc3cc(OC)ccc23)CN1C(=O)[C@@H](NC(=O)OC(C)(C)C)C(C)(C)C | 300 | – | – | –
C=Cc1cc([C@@H](NC(=O)[C@@H](NC(=O)OC(C)(C)C)C(C)(C)C)C(=O)N[C@@H](CCC)C(=O)NS(=O)(=O)c2ccccc2)ccc1Oc1cc(-c2ccccc2)nc2cc(OC)ccc12 | 130 | – | – | –
C=CCCCCS(=O)(=O)NC(=O)[C@H](CCC)NC(=O)[C@@H](NC(=O)[C@@H](NC(=O)OC(C)(C)C)C(C)(C)C)c1ccc(Oc2cc(-c3ccccc3)nc3cc(OC)ccc23)c(C=C)c1 | 120 | > 10000 | 380 | 390
C=CCc1ccccc1S(=O)(=O)NC(=O)[C@H](CCC)NC(=O)[C@@H](NC(=O)[C@@H](NC(=O)OC(C)(C)C)C(C)(C)C)c1ccc(Oc2cc(-c3ccccc3)nc3cc(OC)ccc23)c(C=C)c1 | 140 | > 10000 | – | –
COc1ccc2c(O[C@@H]3C[C@H]4C(=O)N[C@]5(C(=O)O)C[C@H]5/C=C\CCCCC[C@H](NC(=O)OC5CCCC5)C(=O)N4C3)cc(-c3csc(NC(C)C)n3)nc2c1 [CILUPREVIR] | 0.3 | 4 | – | –
COc1ccc2c(O[C@@H]3C[C@H]4C(=O)N[C@]5(C(=O)NS(=O)(=O)C6CC6)C[C@H]5/C=C\CCCCN(C)C(=O)[C@@H]4C3)cc(-c3nc(C(C)C)cs3)nc2c1C [SIMEPREVIR] | 0.36 | – | – | –
C=CCc1ccccc1S(=O)(=O)NC(=O)[C@H](CCC)NC(=O)[C@H](NC(=O)[C@@H](NC(=O)OC(C)(C)C)C(C)(C)C)c1ccc(Oc2cc(-c3ccccc3)nc3cc(OC)ccc23)c(C=C)c1 | 35 | 3000 | – | –
C=CCCCCS(=O)(=O)NC(=O)[C@H](CCC)NC(=O)[C@H](NC(=O)[C@@H](NC(=O)OC(C)(C)C)C(C)(C)C)c1ccc(Oc2cc(-c3ccccc3)nc3cc(OC)ccc23)c(C=C)c1 | 100 | 4700 | 270 | 530
CCC[C@H](NC(=O)[C@@H](NC(=O)[C@@H](NC(=O)OC(C)(C)C)C(C)(C)C)c1ccc(Oc2cc(-c3ccccc3)nc3cc(OC)ccc23)cc1)C(=O)NS(=O)(=O)c1ccccc1 | 230 | – | – | –
C=CCC1(S(=O)(=O)NC(=O)[C@H](CCC)NC(=O)[C@@H](NC(=O)[C@@H](NC(=O)OC(C)(C)C)C(C)(C)C)c2ccc(Oc3cc(-c4ccccc4)nc4cc(OC)ccc34)c(C=C)c2)CC1 | 330 | – | – | –
CCC[C@H](NC(=O)[C@@H]1[C@H]2CCC[C@H]2CN1C(=O)[C@@H](NC(=O)[C@@H](NC(=O)c1cnccn1)C1CCCCC1)C(C)(C)C)C(=O)C(=O)NC1CC1 [TELAPREVIR] | 40 | – | – | –
C=CCCCS(=O)(=O)NC(=O)[C@H](CCC)NC(=O)[C@H](NC(=O)[C@@H](NC(=O)OC(C)(C)C)C(C)(C)C)c1ccc(Oc2cc(-c3ccccc3)nc3cc(OC)ccc23)c(C=C)c1 | 48 | 8900 | 86 | 380
C=CCC1(S(=O)(=O)NC(=O)[C@H](CCC)NC(=O)[C@H](NC(=O)[C@@H](NC(=O)OC(C)(C)C)C(C)(C)C)c2ccc(Oc3cc(-c4ccccc4)nc4cc(OC)ccc34)c(C=C)c2)CC1 | 190 | – | – | –
C=Cc1cc([C@@H](NC(=O)[C@@H](NC(=O)OC(C)(C)C)C(C)(C)C)C(=O)N[C@@H](CCC)C(=O)NS(=O)(=O)c2ccccc2C=C)ccc1Oc1cc(-c2ccccc2)nc2cc(OC)ccc12 | 47 | 5400 | 180 | 230
C=Cc1cc([C@H](NC(=O)[C@@H](NC(=O)OC(C)(C)C)C(C)(C)C)C(=O)N[C@@H](CCC)C(=O)NS(=O)(=O)c2ccccc2)ccc1Oc1cc(-c2ccccc2)nc2cc(OC)ccc12 | 290 | – | – | –
CC[C@@H]1C[C@]1(NC(=O)[C@@H]1C[C@@H]2CN1C(=O)[C@H](C(C)(C)C)NC(=O)OCC(C)(C)CCCCc1cccc3c1CN(C3)C(=O)O2)C(=O)NS(=O)(=O)C1CC1 [VANIPREVIR] | 0.06 | 5 | – | –
CC(C)(C)OC(=O)N[C@H]1CCCCC/C=C\C2C[C@@]2(C(=O)NS(=O)(=O)C2CC2)NC(=O)[C@@H]2C[C@@H](OC(=O)N3Cc4cccc(F)c4C3)CN2C1=O (single isomer, unassigned) [DANOPREVIR] | – | 2.1 | – | –
C=Cc1cc([C@H](NC(=O)[C@@H](NC(=O)OC(C)(C)C)C(C)(C)C)C(=O)N[C@@H](CCC)C(=O)NS(=O)(=O)c2ccccc2C=C)ccc1Oc1cc(-c2ccccc2)nc2cc(OC)ccc12 | 120 | > 10000 | 250 | 450
C=CCCCS(=O)(=O)NC(=O)[C@H](CCC)NC(=O)[C@@H](NC(=O)[C@@H](NC(=O)OC(C)(C)C)C(C)(C)C)c1ccc(Oc2cc(-c3ccccc3)nc3cc(OC)ccc23)c(C=C)c1 | 63 | > 10000 | 180 | 140

— ChEMBL document CHEMBL1177656, “Improved P2 phenylglycine-based hepatitis C virus NS3 protease inhibitors with alkenylic prime-side substituents” (Bioorg Med Chem, 2010)
